Bioassay records deposited in PubChem by The Scripps Research Institute Molecular Screening Center.
An excerpt weighted towards active compounds, which were near 3.2% of everything screened.
zfTRPN1 agonist = agonists of zebrafish TRPN1 channel | HEK293 zebrafish TRPN1-YFP, Fluo-8 calcium fluorescence; 100% = response to 87 µM carbachol | activation, % at 3 µM | actives 0.18% (n = 220,000) | AID 1424;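 active = activation above its plate's cutoff, the mean activation of test wells on that plate plus 3 SD, cut at about 19% in these data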
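Control set: carbachol 87 µM as high control, DMSO as low control; system: HEK293 stable line with zebrafish TRPN1-YFP; read-out: % activation versus carbachol response; detection: intracellular calcium fluorescence with Fluo-8; doses: single test compound dose, 3 µM nominal, 0.3% DMSO; schedule: dye 1 h 37 °C plus 30 min RT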
OX1R antag-1 = OX1R (human) antagonism. actives 1.8% (n = 330,000). O43613. inhibition, % at 6.6 µM. OX1R-expressing cells, FRET antagonist read-out. AID 485270; in the data active = inhibition mostly above about 38%, no sharp cut-off; inactive = mostly below about 40%
Target sequence (O43613 whole entry, looked up): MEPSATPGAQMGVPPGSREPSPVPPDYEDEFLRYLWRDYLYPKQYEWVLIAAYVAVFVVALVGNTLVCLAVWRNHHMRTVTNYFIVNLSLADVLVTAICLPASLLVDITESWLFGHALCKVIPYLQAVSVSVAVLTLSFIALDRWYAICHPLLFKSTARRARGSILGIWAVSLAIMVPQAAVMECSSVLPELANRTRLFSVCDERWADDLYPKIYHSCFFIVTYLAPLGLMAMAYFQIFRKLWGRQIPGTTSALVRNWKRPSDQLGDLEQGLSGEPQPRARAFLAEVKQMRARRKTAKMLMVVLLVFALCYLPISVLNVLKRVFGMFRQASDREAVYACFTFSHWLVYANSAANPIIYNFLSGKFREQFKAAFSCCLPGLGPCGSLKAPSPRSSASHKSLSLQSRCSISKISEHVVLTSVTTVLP
GPR7 antagonist = antagonists of human GPR7 (neuropeptides B/W receptor 1); GPR7-expressing cells, fluorescence antagonist assay; P48145; actives 1.1% (n = 290,000); inhibition, % at 4.4 µM; in the data active = inhibition above about 16%, passing the limit was not always enough;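 also: cells stimulated with the agonist NPW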
Target sequence (P48145 whole entry, looked up): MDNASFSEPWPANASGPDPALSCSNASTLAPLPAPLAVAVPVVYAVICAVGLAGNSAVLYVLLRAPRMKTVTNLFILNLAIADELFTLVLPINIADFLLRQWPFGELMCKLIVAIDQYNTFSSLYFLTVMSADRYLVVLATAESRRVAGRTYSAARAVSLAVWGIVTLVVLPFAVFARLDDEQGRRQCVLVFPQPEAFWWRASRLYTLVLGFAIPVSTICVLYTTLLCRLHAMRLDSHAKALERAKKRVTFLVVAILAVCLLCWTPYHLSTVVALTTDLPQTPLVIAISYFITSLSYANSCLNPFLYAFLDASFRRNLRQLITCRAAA
TRPML3 ag = activates the human TRPML3 channel | HEK293 TRPML3-YFP, Fluo-8 calcium fluorescence; 100% = the carbachol control signal | actives 0.29% (n = 220,000) | activation, % at 3 µM | Q8TDD5;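 active = activation above its plate's cutoff, the mean activation of the plate's test wells plus 3 SD, cut at about 12% in these data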
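Test system – HEK293 line with stable expression of human TRPML3-YFP channel · Control set – carbachol 87 µM final as high control (100%), DMSO as low control (0%) · Signal – Fluo-8 calcium dye fluorescence, ex 470-495, em 515-575 nm · Incubation – 1-h 37 °C dye load, 5-s basal, 120-s post-compound reads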
OX1R antag-2 = antagonists of human orexin 1 receptor | inhibition, % at 5 µM | CHO/OX1R cells, Fluo-8 calcium fluorescence, orexin A | O43613 | actives 0.43% (n = 330,000) | AID 434989;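 active = inhibition above its plate's threshold, mean inhibition of all tested compounds on the plate plus 3 SD, cut at about 37% in these data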
CHO parental Ca = signal in parental CHO cells, OX1R antagonist counter-screen; inhibition, % at 5.6 µM; parental CHO-K1, ATP-induced calcium, Fluo-8 fluorescence; actives 0.63% (n = 330,000);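 active = inhibition above that plate's mean sample inhibition plus 3 SD, cut at about 26% in these data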
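test system = CHO parental line | reagent = ATP stimulus | measured by = intracellular calcium via Fluo-8 no-wash fluorescent dye | control set = ATP and no-ATP DMSO wells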
Each line names hits and unclear results; the compound was inactive in the other large screens.

CCOc1cc(/C=C2\SC(=Nc3ccc(CC)cc3)NC2=O)ccc1OCC(=O)O	none (no result: zfTRPN1 agonist, TRPML3 ag)
COc1ccccc1NS(=O)(=O)c1ccc(C(=O)N2CCCC(C)C2)cc1 (stereo unspecified)	none (no result: zfTRPN1 agonist, TRPML3 ag)
O=C(NN=C1CCCCCCC1)c1ccc2ccccc2n1	OX1R antag-1 56
COCCn1nnnc1C(c1ccc(OC)cc1OC)N1CCN(c2ccccc2)CC1 (stereo unspecified)	none
CCOc1ccccc1C(=O)Nc1ccsc1C(=O)OC	OX1R antag-1 69
O=C1c2cccc3c(N4CCCCC4)ccc(c23)C(=O)N1c1ccc(O)cc1	zfTRPN1 agonist 20, TRPML3 ag 12
CN(C(=O)COc1ccccc1C(=O)NCCOc1ccccc1)c1ccccc1	OX1R antag-1 80, OX1R antag-2 78, CHO parental Ca 92
Nc1ccc(O)c([N+](=O)[O-])c1	OX1R antag-1 49 (no result: zfTRPN1 agonist, GPR7 antagonist, TRPML3 ag)
COc1cc(NC(=O)CCc2nnc3ccc(N4CCCCC4)nn23)cc(OC)c1OC	none (no result: zfTRPN1 agonist, TRPML3 ag)
CC1=C(C(=O)Nc2ccc(Cl)cc2)C(c2cccs2)n2nnnc2N1 (stereo unspecified)	GPR7 antagonist 20
COc1cccc(NC(=O)c2ccc3c(c2)CCCC3)c1	none (no result: zfTRPN1 agonist, TRPML3 ag)
O=C(CCS(=O)(=O)c1cccc2nsnc12)NC1CCCCCC1	none
CCOC(=O)c1ccc(NC(=S)N2CCSC2c2ccc(Br)cc2)cc1 (stereo unspecified)	OX1R antag-2 55, CHO parental Ca 46
CCOc1ccc(N/C(N)=N/c2nc(CSc3nnnn3-c3ccccc3)cc(=O)[nH]2)cc1	none
CC1CCC(NC(=O)c2cc(C3CC3)nn2-c2ccccc2)CC1 (stereo unspecified)	none (no result: zfTRPN1 agonist, GPR7 antagonist, TRPML3 ag)
COC(=O)c1sccc1NC(=O)c1ccc(C)cc1	none (no result: zfTRPN1 agonist, TRPML3 ag)
CN(C)c1ccc(-c2ccc3oc(-c4ccsc4)cc(=O)c3c2)cn1	OX1R antag-1 57 (no result: zfTRPN1 agonist, GPR7 antagonist, TRPML3 ag)
Cc1cc([N+](=O)[O-])nn1Cc1noc(C(=O)NCCc2ccccn2)n1	none (no result: zfTRPN1 agonist, TRPML3 ag)
O=C(c1ccccc1)N1CCN(c2ccc(Cl)cc2)CC1	GPR7 antagonist 20
CC(C)CCN1C(=O)c2cccc3c(N)ccc(c23)C1=O	OX1R antag-2 91, CHO parental Ca 85 (no result: zfTRPN1 agonist, GPR7 antagonist, TRPML3 ag)
CN(Cc1ccccc1)C(=O)COC(=O)C1CCN(S(=O)(=O)c2ccc(Cl)c(C(F)(F)F)c2)CC1	none (no result: zfTRPN1 agonist, GPR7 antagonist, TRPML3 ag)
O=C(OCC(=O)N1CCCC1=O)c1ccc(Cl)cc1[N+](=O)[O-]	OX1R antag-1 58 (no result: zfTRPN1 agonist, GPR7 antagonist, TRPML3 ag)
Cc1ccc(NC(=O)C2CCN(S(=O)(=O)c3ccc4c(c3)NC(=O)C(C)S4)CC2)cc1C (stereo unspecified)	CHO parental Ca 51 (no result: zfTRPN1 agonist, TRPML3 ag)
O=C1c2ccccc2-c2nc3ccccc3cc21	OX1R antag-1 58 (no result: zfTRPN1 agonist, TRPML3 ag)
COc1cc(/C=C2/SC(=S)N(Cc3ccccc3)C2=O)ccc1OCC(=O)O	none (no result: zfTRPN1 agonist, TRPML3 ag)
C=C(C)c1cc2c(ccc3ccc(=O)oc32)o1	OX1R antag-1 74.8 (no result: zfTRPN1 agonist, GPR7 antagonist, TRPML3 ag)
c1ccc2c(c1)Cc1cc3ccccc3nc1-2	none (no result: zfTRPN1 agonist, TRPML3 ag)
Cc1ccc(CN(C)C(=O)COC(=O)CSc2ccc(C(N)=O)cc2[N+](=O)[O-])cc1	OX1R antag-1 58 (no result: zfTRPN1 agonist, GPR7 antagonist, TRPML3 ag)
O=C(Cn1c(=O)oc2cc(S(=O)(=O)N3CCCCCC3)ccc21)NC1CCCCCCC1	none
CCN(CC(O)CON=C1c2ccccc2-c2ccccc21)S(=O)(=O)c1ccc(C)cc1 (stereo unspecified)	OX1R antag-1 73
O=c1[nH]c(NCCO)nc2c1C1(CCCCC1)Cc1ccccc1-2	CHO parental Ca 81
Cc1ccc2nc(SCC(=O)Nc3cccc([N+](=O)[O-])c3)[nH]c2c1	OX1R antag-2 53
Cc1ccc(NC(=O)c2cc(-c3cccc(O)c3)on2)cc1C	OX1R antag-1 38
Cc1oc(S(=O)(=O)N2CCCCC2)cc1NC(=O)Nc1ccc(F)cc1	none
CN(CC(=O)O/N=C(\N)c1ccc([N+](=O)[O-])cc1)S(=O)(=O)c1ccccc1	none
CCOC(=O)N1CCN(C(=O)C(C)N(c2ccc(Oc3ccccc3)cc2)S(C)(=O)=O)CC1 (stereo unspecified)	none
COc1cc(/C=C2/NC(=O)NC2=O)ccc1OCC(=O)Nc1ccc(F)cc1	none (no result: zfTRPN1 agonist, TRPML3 ag)
O=C(CCl)Nc1cccc(Oc2ccccc2)c1	none
Cc1nnc(NC(=O)C2CCN(S(=O)(=O)c3cc([N+](=O)[O-])ccc3Cl)CC2)o1	OX1R antag-1 28 (no result: zfTRPN1 agonist, GPR7 antagonist, TRPML3 ag)
CCn1c(C)nc2cc(C(=O)OC(C(F)(F)C(F)F)C(F)(F)C(F)F)ccc21	OX1R antag-2 66
Nc1ccc(-c2nnnn2-c2ccc(N)cc2)cc1	CHO parental Ca 28 (no result: zfTRPN1 agonist, TRPML3 ag)
c1ccc(Nc2ncnc3sccc23)cc1	none (no result: zfTRPN1 agonist, TRPML3 ag)
Nc1nnc(SCC(=O)OCC(=O)c2ccccc2Br)s1	none
CCn1c(C(=O)N2CCC(C(=O)NCc3cccs3)CC2)cc2sccc21	none
CCCn1c(SCC(=O)Nc2ccc(F)c(Cl)c2)nc(O)cc1=O	CHO parental Ca 30.5 (no result: zfTRPN1 agonist, GPR7 antagonist, TRPML3 ag)
CN(C)CCOC1c2ccccc2CCc2ccc3ccccc3c21 (stereo unspecified)	none (no result: zfTRPN1 agonist, GPR7 antagonist, TRPML3 ag)
O=C(Cn1nc(C(=O)O)c2ccccc2c1=O)Nc1cccc(S(=O)(=O)N2CCOCC2)c1	none (no result: zfTRPN1 agonist, GPR7 antagonist, TRPML3 ag)
CCCCCCCCCCCCCCCC[n+]1cccc2ccccc21	OX1R antag-2 63, CHO parental Ca 89
COc1ccccc1CNC(=O)COC(=O)c1ccccn1	none (no result: zfTRPN1 agonist, GPR7 antagonist, TRPML3 ag)
CCOC(=O)C1CCN(C(=O)c2ccc(OCC(=O)Nc3cccc(C(F)(F)F)c3)cc2)CC1	none (no result: zfTRPN1 agonist, TRPML3 ag)
O=C(CSc1ncnc2sc3c(c12)CCCC3)N1CCC(c2noc3ccc(F)cc23)CC1	none
CCO/C=C1\SC(=S)N(c2ccc(Cl)cc2)C1=O	none
COc1ccc(C(=O)NC(=S)NNC(=O)[C@H]2C[C@@H]2c2ccccc2)cc1OC	none
COC(=O)c1ccc(OC(=O)CS(=O)c2ccccc2[N+](=O)[O-])cc1 (stereo unspecified)	OX1R antag-1 63
O=C(NCc1ccccc1Cl)c1ccccc1CCc1ccccc1	OX1R antag-1 50, CHO parental Ca 66
CNc1nc(C)nc(-n2nc(C)cc2C)n1	none
O=C(c1ccco1)N1CCN(Cc2cc(=O)c(OCc3ccc(F)cc3)co2)CC1	none (no result: zfTRPN1 agonist, GPR7 antagonist, TRPML3 ag)
O=C1Nc2ccccc2O/C1=C\c1ccccc1Br	OX1R antag-1 45 (no result: zfTRPN1 agonist, TRPML3 ag)
COc1ccc(COc2cccc3ccc(C)nc23)cc1F	none (no result: zfTRPN1 agonist, TRPML3 ag)
CN(CC(=O)Nc1ccccc1Cl)C(=O)COC(=O)c1ccc([N+](=O)[O-])s1	OX1R antag-1 43.5 (no result: zfTRPN1 agonist, GPR7 antagonist, TRPML3 ag)
CC(=O)Nc1ccc(S(=O)(=O)N2CCN(C(=O)CCC3CCCC3)CC2)cc1	GPR7 antagonist 20
Cc1cc(/C=C2\C(=N)N3N=CSC3=NC2=O)c(C)n1Cc1ccccc1	none
